Among the data in ChEMBL document CHEMBL1148923, “Novel cassane and cleistanthane diterpenes from Myrospermum frutescens: absolute stereochemistry of the cassane diterpene series” (J Nat Prod, 2004) are IC50 values, retold here.

For experiment [1], the system named is Trypanosoma cruzi. The experiment can be described thus: Antitrypanosomal activity against extracellular Trypanosoma cruzi Tulahuen clone C4. Format: functional, organism-based.
Another experiment has as its system Vero. The experiment can be described thus: Cytotoxicity against african green monkey Vero cells after 4 hrs by MTT assay. Format: cell-based. The note with it: Chlorocebus sabaeus. A digest of the protocol: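 Adherent Vero cells were treated with compound and incubated 4 h at 37°. Viability was read from MTT reduction in an ELISA reader at 570 nm.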
For experiment [2], the system named is Trypanosoma cruzi. The experiment can be described thus: Antitrypanosomal activity against intracellular Trypanosoma cruzi Tulahuen clone C4 assessed as cleavage of […]. Type of experiment: functional, organism-based. A digest of the protocol:
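Transgenic T. cruzi (Tulahuen strain, clone C4) expressing β-galactosidase were exposed to added compound. Growth of the intracellular form was read as cleavage of chlorophenol red-β-D-galactoside (CPRG) at 570 nm.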

The structures appear in SMILES notation.

`C=CC1=C(C)[C@@H]2CC[C@H]3[C@](C)(CO)CCC[C@]3(C)[C@H]2CC1` registered an IC50 with Trypanosoma cruzi [1] of 48 µM.

Consider `C=CC1=C(C)[C@@H]2C[C@@H](OC(C)=O)[C@H]3[C@](C)(CO)CCC[C@]3(C)[C@H]2CC1`, for which the values for the IC50 with Trypanosoma cruzi [1], with Vero and in the experiment with Trypanosoma cruzi [2] were 56.7 µM, 178 µM and 76.5 µM, respectively.

In the experiment on Vero, `C[C@]1(CO)CCC[C@]2(C)[C@H]3CC(=O)[C@@]4(C)[C@@H]([C@@H]3CC[C@@H]12)[C@@H]4CO` showed an IC50 of 433 µM.

For `C=CC1=C(C)[C@@H]2CC(=O)[C@H]3[C@](C)(COC(C)=O)CCC[C@]3(C)[C@H]2CC1`, the results for the IC50 in the experiment with Trypanosoma cruzi [1], in the experiment on Vero and in the experiment with Trypanosoma cruzi [2] were 17.7 µM, 238 µM and 79.1 µM, respectively.

In the case of `CC(=O)OC[C@]1(C)CCC[C@]2(C)[C@H]3CCC(C=O)=C(C)[C@@H]3CC(=O)[C@@H]12`, the values for the IC50 in the experiment with Trypanosoma cruzi [1], in the experiment with Vero and in the experiment with Trypanosoma cruzi [2] were 40.4 µM, 416 µM and 61.4 µM, respectively.

`C=CC1=C(C)[C@@H]2C[C@@H](O)[C@H]3[C@](C)(CO)CCC[C@]3(C)[C@H]2CC1`: in the experiment with Trypanosoma cruzi [2], the IC50 amounted to 16 µM.

The molecule `C=CC1=C(C)[C@@H]2C[C@@H](O)[C@H]3[C@](C)(COC(C)=O)CCC[C@]3(C)[C@H]2CC1` returned an IC50 in the experiment on Trypanosoma cruzi [1] of 11 µM.

The molecule `C=C[C@@]1(O)CC[C@H]2[C@@H](C[C@@H](O)[C@H]3[C@](C)(COC(C)=O)CCC[C@]23C)C1=C` returned an IC50 in the experiment with Trypanosoma cruzi [1] of 16 µM.

Turning to `CO[C@@]12C[C@H]3[C@@H]([C@@H](O)[C@@H](OC(C)=O)[C@H]4[C@](C)(COC(C)=O)CCC[C@]34C)[C@@H](C)C1=CC(=O)O2` [CHAGRESLACTONE], the figures for the IC50 with Trypanosoma cruzi [1] and with Vero were 75 µM and 225 µM, respectively.

Regarding `C=CC1=C(CO)[C@@H]2C[C@@H](O)[C@H]3[C@](C)(COC(C)=O)CCC[C@]3(C)[C@H]2CC1` [CHAGRESNOL], the IC50 came to 38.8 µM in the experiment on Trypanosoma cruzi [1], 156 µM in the experiment on Vero and 76 µM with Trypanosoma cruzi [2].

Take `CC(=O)OC[C@H]1[C@@H]2[C@@H]3CC[C@H]4[C@@](C)(CO)CCC[C@]4(C)[C@H]3CC(=O)[C@@]21C` [CHAGRESNONE]: the IC50 turned out to be 56.9 µM in the experiment with Trypanosoma cruzi [1], 448 µM in the experiment with Vero and 95.5 µM in the experiment on Trypanosoma cruzi [2].
